ChEMBL document CHEMBL4270598, “Synthesis and discovery of a drug candidate for treatment of idiopathic pulmonary fibrosis through inhibition of TGF-β1 pathway” (Eur J Med Chem, 2018)
Calls of active or inactive are those of the source. The calls are words filed in the database; no cut-off is given here.

Columns and labels:
[1] = molecular target: T1, Transforming growth factor beta-1 proprotein/Mothers against decapentaplegic homolog 3 (Mus musculus) (UniProt P04202+Q8BUN5); assay: Inhibition of TGF-beta1/smad3 signaling pathway in mouse NIH/3T3 cells at 10 uM after 18 hrs by CAGA-luciferase reporter gene assay relative to control; assay type: cell-based
T1 sequence (P04202 279-390 limits assumed): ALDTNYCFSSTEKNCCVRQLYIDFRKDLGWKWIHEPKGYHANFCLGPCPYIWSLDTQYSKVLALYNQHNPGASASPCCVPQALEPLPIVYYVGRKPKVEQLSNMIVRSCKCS
T1 sequence (Q8BUN5 2-425 partner limits assumed): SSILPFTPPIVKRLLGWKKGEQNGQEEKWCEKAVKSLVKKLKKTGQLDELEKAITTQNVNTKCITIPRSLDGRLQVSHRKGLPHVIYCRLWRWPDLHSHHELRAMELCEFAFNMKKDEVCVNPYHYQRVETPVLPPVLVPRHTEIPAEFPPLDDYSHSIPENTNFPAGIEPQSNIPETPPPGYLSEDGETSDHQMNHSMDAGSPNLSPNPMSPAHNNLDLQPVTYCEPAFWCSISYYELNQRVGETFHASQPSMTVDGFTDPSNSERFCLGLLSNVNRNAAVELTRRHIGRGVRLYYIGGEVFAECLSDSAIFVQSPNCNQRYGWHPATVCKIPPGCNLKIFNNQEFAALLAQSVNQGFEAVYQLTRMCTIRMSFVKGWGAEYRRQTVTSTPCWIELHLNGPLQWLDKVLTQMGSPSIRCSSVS
Summary of the method: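 CAGA12-luciferase stably transfected NIH3T3 cells plated overnight. Treated with TGF-β1 (5 ng/mL) with or without compound at 10 µM in DMEM containing 0.1% FBS for 18 h. Lysate luminescence integrated over the first 20 s. Inhibition ratio calculated from TGF-β1-stimulated signal of treated versus control wells; mean of three independent experiments.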

[2] = molecular target: Transforming growth factor beta-1 proprotein (Mus musculus) (UniProt P04202); assay: Inhibition of TGF-beta1 in mouse Mlg cells assessed as reduction in fibronectin mRNA expression level at 10 uM after 24 hrs by qRT-PCR method; assay type: cell-based
Sequence of Transforming growth factor beta-1 proprotein (Mus musculus) (P04202 whole entry): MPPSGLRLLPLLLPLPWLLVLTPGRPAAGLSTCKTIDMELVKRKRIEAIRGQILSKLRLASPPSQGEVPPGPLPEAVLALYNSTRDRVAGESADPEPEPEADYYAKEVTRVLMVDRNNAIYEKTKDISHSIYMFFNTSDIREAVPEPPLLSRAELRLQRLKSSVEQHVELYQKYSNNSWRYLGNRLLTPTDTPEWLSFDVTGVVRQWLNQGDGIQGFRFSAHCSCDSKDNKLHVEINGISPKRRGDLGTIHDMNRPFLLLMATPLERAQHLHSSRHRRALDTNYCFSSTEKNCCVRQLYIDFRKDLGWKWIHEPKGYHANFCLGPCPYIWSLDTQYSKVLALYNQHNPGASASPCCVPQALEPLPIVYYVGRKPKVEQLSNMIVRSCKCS
Summary of the method: (§1)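 Mlg lung fibroblasts treated with or without TGF-β1 (5 ng/mL) plus compound at 10 µM for 24 h. α-SMA, Col1a1 and Fn1 mRNA measured by real-time PCR with β-actin reference primers. n=3.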

[3] = molecular target: Transforming growth factor beta-1 proprotein (Mus musculus) (UniProt P04202); assay: Inhibition of TGF-beta1 in mouse Mlg cells assessed as reduction in Col1a1 mRNA expression level at 10 uM after 24 hrs by qRT-PCR method; assay type: cell-based; summary of the method: as §1
[4] = molecular target: Transforming growth factor beta-1 proprotein (Mus musculus) (UniProt P04202); assay: Inhibition of TGF-beta1 in mouse Mlg cells assessed as reduction in alpha-SMA mRNA expression level at 10 uM after 24 hrs by qRT-PCR method; assay type: cell-based; summary of the method: as §1
[5] = molecular target: Transforming growth factor beta-1 proprotein (Mus musculus) (UniProt P04202); assay: Inhibition of TGF-beta1 in mouse Mlg cells assessed as reduction in cell migration at 10 uM after 24 hrs by wound healing based light microscopy
Summary of the method: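 Confluent Mlg monolayers scratched to a 100-µm wound. Cells then cultured in serum-free medium with or without TGF-β1 (5 ng/mL) and compound at 10 µM. Light-microscope images taken at 0, 12 and 24 h; wound area expressed relative to the initial scratch.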

[6] = molecular target: Transforming growth factor beta-1 proprotein (Mus musculus) (UniProt P04202); assay: Inhibition of TGF-beta1 in mouse Mlg cells assessed as decrease in cell viability at 10 uM after 24 hrs by MTT assay; assay type: cell-based
Summary of the method: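 Mlg cells exposed to TGF-β1 (5 ng/mL) with or without compound at 10 µM for 24 h; DMSO-treated cells served as control. MTT added for 4 h, then DMSO, and absorbance read. Viability normalized to control as 100%. Triplicate.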

[7] = molecular target: T1, Transforming growth factor beta-1 proprotein/Mothers against decapentaplegic homolog 3 (Mus musculus); assay: Inhibition of TGF-beta1/smad3 signaling pathway in mouse NIH/3T3 cells at 5 to 40 uM after 18 hrs by CAGA-luciferase reporter gene assay; assay type: cell-based
Summary of the method: (§2)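 CAGA12-luciferase NIH3T3 cells stimulated with TGF-β1 (5 ng/mL) in 0.1% FBS DMEM alongside compound at 5, 10, 20 and 40 µM for 18 h. Lysate luciferase read over the first 20 s. Triplicate.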

Mus musculus [8] = assay: In vivo inhibition of TGF-beta1/smad3 signaling pathway in bleomycin-induced pulmonary fibrosis in C57BL/6 mouse model assessed as decrease in Col1 protein expression level in lung tissue at 100 mg/kg, po qd administered from day 7 to 14 by Western blot analysis; assay type: functional, organism-based
Mus musculus [9] = assay: In vivo inhibition of TGF-beta1/smad3 signaling pathway in bleomycin-induced pulmonary fibrosis in C57BL/6 mouse model assessed as decrease in Col1 level in lung tissue at 100 mg/kg, po qd administered from day 7 to 14 by immunohistochemical analysis; assay type: functional, organism-based
Summary of the method: (§3)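 Lungs from bleomycin-challenged C57BL/6 mice (2 U/kg intratracheal; 100 mg/kg daily, days 7-14) were paraffin-embedded and dewaxed. Citrate (0.01 M) microwave antigen retrieval, then 5% serum block. Primary antibodies overnight at 4 °C: α-SMA 1:200, collagen I 1:100, p-Smad3 1:50. Secondary antibody 1 h at room temperature, then hematoxylin counterstain and microscopy.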

[10] = molecular target: T1, Transforming growth factor beta-1 proprotein/Mothers against decapentaplegic homolog 3 (Mus musculus); assay: Inhibition of TGF-beta1/smad3 signaling pathway in mouse NIH/3T3 cells assessed as decrease in ECM production at 10 uM after 24 hrs; assay type: cell-based
Mus musculus [11] = assay: Antifibrotic activity in bleomycin-induced pulmonary fibrosis in C57BL/6 mouse model assessed as decrease in collagen content in lung at 100 mg/kg, po qd administered from day 7 to 14 by spectrophotometric method; assay type: functional, organism-based
Summary of the method: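 Bleomycin model as above: 2 U/kg intratracheal in male C57BL/6 mice, 100 mg/kg daily from day 7 to day 14. Right lungs collected at day 14, dried and acid-hydrolysed, filtered, and pH adjusted to 6.5-8.0. Hydroxyproline then measured by chloramine-T spectrophotometry.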

[12] = molecular target: T1, Transforming growth factor beta-1 proprotein/Mothers against decapentaplegic homolog 3 (Mus musculus); assay: Inhibition of TGF-beta1/smad3 signaling pathway in mouse NIH/3T3 cell extract assessed as decrease in alpha-SMA protein expression at 10 uM after 24 hrs by Western blot analysis
Mus musculus [13] = assay: Antifibrotic activity in bleomycin-induced pulmonary fibrosis in C57BL/6 mouse model assessed as fibrotic area in lungs at 100 mg/kg, po qd administered from day 7 to 14 by hematoxylin-eosin staining based fluorescence microscopy; assay type: functional
Summary of the method: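 Male C57BL/6 mice (7-8 weeks, n=5/group) given intratracheal bleomycin 2 U/kg under chloral hydrate anaesthesia. Dosing at 100 mg/kg daily from day 7 to day 14, sacrifice at day 14. Left lungs formalin-fixed, paraffin-embedded, 5 µm sections HE-stained. Fibrosis ratio taken as fibrotic-region pixels over total lung pixels.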

Mus musculus [14] = assay: In vivo inhibition of TGF-beta1/smad3 signaling pathway in bleomycin-induced pulmonary fibrosis in C57BL/6 mouse model assessed as decrease in alpha-SMA level in lung tissue at 100 mg/kg, po qd administered from day 7 to 14 by immunohistochemical analysis; assay type: functional, organism-based; summary of the method: as §3
Mus musculus [15] = assay: In vivo inhibition of TGF-beta1/smad3 signaling pathway in bleomycin-induced pulmonary fibrosis in C57BL/6 mouse model assessed as decrease in smad3 phosphorylation level in lung tissue at 100 mg/kg, po qd administered from day 7 to 14 by immunohistochemical analysis; assay type: functional, organism-based; summary of the method: as §3
[16] = molecular target: T1, Transforming growth factor beta-1 proprotein/Mothers against decapentaplegic homolog 3 (Mus musculus); assay: Inhibition of TGF-beta1/smad3 signaling pathway in mouse NIH/3T3 cells at 40 uM after 18 hrs by CAGA-luciferase reporter gene assay; assay type: cell-based; summary of the method: as §2
[17] = molecular target: T1, Transforming growth factor beta-1 proprotein/Mothers against decapentaplegic homolog 3 (Mus musculus); assay: Inhibition of TGF-beta1/smad3 signaling pathway in mouse NIH/3T3 cell extract assessed as decrease in Smad3 phosphorylation at 10 uM after 30 mins by Western blot analysis; assay type: protein assay

Structure (SMILES): C=C1C(=O)O[C@@H]2C[C@@]3(C)CC[C@@H](OC(=O)c4ccccc4)[C@]4(CO4)[C@@H]3C[C@H]12
- inhibition [1]: 26.7%

Structure (SMILES): C=C1C(=O)O[C@@H]2C[C@@]3(C)CC[C@@H](O)[C@]4(CO4)[C@@H]3C[C@H]12
- inhibition [2]: Active
- inhibition [3]: Active
- inhibition [4]: Active
- inhibition [5]: Active
- inhibition [1]: 46%
- inhibition [6]: Active

Structure (SMILES): C#CCCCC(=O)O[C@@H]1CC[C@]2(C)C[C@H]3OC(=O)C(=C)[C@H]3C[C@H]2[C@@]12CO2
- inhibition [1]: 6.65%

Structure (SMILES): C=C1C(=O)O[C@@H]2C[C@@]3(C)CC[C@@H](OC(=O)C4=CCCCC4)[C@]4(CO4)[C@@H]3C[C@H]12
- inhibition [5]: inactive
- inhibition [1]: 34.8%

Structure (SMILES): C=C1C(=O)O[C@@H]2C[C@@]3(C)CC[C@@H](OC(=O)C4CC4)C(=C)[C@@H]3C[C@H]12
- inhibition [1]: 4.63%

Structure (SMILES): CN(C)C[C@@H]1C(=O)O[C@@H]2C[C@@]3(C)CC[C@@H](OC(=O)C4=CCCCC4)[C@]4(CO4)[C@@H]3C[C@H]12
- inhibition [7]: Active

Structure (SMILES): C=C1C(=O)O[C@@H]2C[C@@]3(C)CC[C@@H](OC(=O)[C@@H](NC(=O)OC(C)(C)C)C(C)C)C(=C)[C@@H]3C[C@H]12
- inhibition [1]: 22%

Structure (SMILES): C=C1C(=O)O[C@@H]2C[C@@]3(C)CC[C@@H](O[Si](C)(C)C(C)(C)C)C(=C)[C@@H]3C[C@H]12
- inhibition [1]: 27.8%

Structure (SMILES): C=C1C(=O)O[C@@H]2C[C@@]3(C)CC[C@@H](OC(=O)CP(=O)(OCC)OCC)[C@]4(CO4)[C@@H]3C[C@H]12
- inhibition [1]: 3.67%

Structure (SMILES): C=C1C(=O)O[C@@H]2C[C@@]3(C)CC[C@@H](OC(=O)[C@@H](NC(=O)OC(C)(C)C)C(C)C)[C@]4(CO4)[C@@H]3C[C@H]12
- inhibition [1]: 17.1%

Structure (SMILES): C=C1C(=O)O[C@@H]2C[C@@]3(C)CC[C@@H](OC(=O)CCCCCCC)[C@]4(CO4)[C@@H]3C[C@H]12
- inhibition [1]: -7.65%

Structure (SMILES): C=C1C(=O)O[C@@H]2C[C@@]3(C)CCC[C@H](C)[C@@]34O[C@H]4[C@H]12
- inhibition [2]: Active
- inhibition [3]: Active
- inhibition [4]: Active
- inhibition [5]: Active
- inhibition [1]: 77.7%
- inhibition [6]: Active

Structure (SMILES): C=C1C(=O)O[C@@H]2C[C@@]3(C)CCC[C@]4(CO4)[C@@H]3C[C@H]12
- inhibition [1]: 3.08%

Structure (SMILES): CCOC(=O)/C=C/C(=O)O[C@@H]1CC[C@]2(C)C[C@H]3OC(=O)[C@@H](CN(C)C)[C@H]3C[C@H]2[C@@]12CO2.O=C(O)/C=C/C(=O)O
- inhibition (Mus musculus [8]): Active
- inhibition (Mus musculus [9]): Active
- inhibition [10]: Active
- Activity (Mus musculus [11]): Active
- inhibition [12]: Active
- Activity (Mus musculus [13]): 53.5%
- inhibition (Mus musculus [14]): Active
- inhibition (Mus musculus [15]): Active
- inhibition [16]: Active
- inhibition [17]: Active

Structure (SMILES): C=C1C(=O)O[C@@H]2C[C@@]3(C)CC[C@@H](OC(C)=O)C(=C)[C@@H]3C[C@H]12
- inhibition [1]: 6.58%

Structure (SMILES): C=C1C(=O)O[C@@H]2C[C@@]3(C)CC[C@@H](O)C(=C)[C@@H]3C[C@H]12
- inhibition [2]: Active
- inhibition [3]: Active
- inhibition [5]: Active
- inhibition [1]: 61.9%
- inhibition [6]: Active

Structure (SMILES): C=C1C(=O)O[C@@H]2C[C@@]3(C)CC[C@@H](OC(=O)/C=C/C(=O)OCC)[C@]4(CO4)[C@@H]3C[C@H]12
- inhibition [3]: Active
- inhibition [5]: Active
- inhibition [1]: 71.3%
- inhibition [6]: Active

Structure (SMILES): C=C1C(=O)O[C@@H]2C[C@@]3(C)CC[C@@H](OC(C)=O)[C@]4(CO4)[C@@H]3C[C@H]12
- inhibition [1]: -2.36%

Structure (SMILES): C=C1[C@H](O)CC[C@]2(C)C[C@H]3OC(=O)[C@@H](CN(C)C)[C@H]3C[C@@H]12
- inhibition [7]: Active

Structure (SMILES): C=C1C(=O)O[C@@H]2C[C@@]3(C)CC[C@@H](OC(=O)/C=C/CCC)[C@]4(CO4)[C@@H]3C[C@H]12
- inhibition [1]: 13.5%

Structure (SMILES): C=C1C(=O)O[C@@H]2C[C@@]3(C)CCC(=O)C(=C)[C@@H]3C[C@H]12
- inhibition [1]: 2.24%
